Experimental data from ChEMBL document CHEMBL1275286, “Synthesis of the steroidal glycoside (25R)-3β,16β-diacetoxy-12,22-dioxo-5α-cholestan-26-yl β-D-glucopyranoside and its anti-cancer properties on cervicouterine HeLa, CaSki, and ViBo cells” (Eur J Med Chem, 2010).
Activity calls are given as the source filed them. The calls are words filed in the database; no cut-off is given here.

What was measured:
Ca-Ski [1] = assay: Induction of apoptosis in human CaSki cells assessed as DNA fragmentation at IC50 after 24 hrs by TUNEL assay; assay type: functional, cell-based
How it was run: (§1)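 Cells on coverslips treated at IC50 for 24 h, with ethanol (10 μL/mL) as control. Fixed in 2% formaldehyde 20 min, permeabilized with 0.05% Triton X-100 for 5 min at 4 °C. TdT labeling with biotin-dUTP for 1 h at 37 °C, detected with rhodamine-streptavidin, DAPI counterstain. Fluorescence microscopy; representative of three independent assays.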

ViBo [2] = assay: Induction of apoptosis in human ViBo cells assessed as DNA fragmentation at IC50 after 24 hrs by TUNEL assay; assay type: functional, cell-based; how it was run: as §1
HeLa [3] = assay: Induction of apoptosis in human HeLa cells assessed as DNA fragmentation at IC50 after 24 hrs by TUNEL assay; assay type: functional, cell-based; how it was run: as §1
ViBo [4] = assay: Induction of apoptosis in human ViBo cells assessed as caspase 3 activation at 65 uM after 24 hrs by immunocytochemistry; assay type: functional, cell-based
How it was run: (§2)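 Seeded at […] in RPMI-1640 with 5% NCS for 24 h, then treated with 42 or 65 μM. Fixed in formaldehyde, permeabilized in 0.5% Triton X-100, blocked. Rabbit polyclonal anti-active caspase-3 (1:50), then FITC goat anti-rabbit (1:200), DAPI counterstain. Epifluorescence microscopy; representative of three independent assays.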

ViBo [5] = assay: Induction of apoptosis in human ViBo cells assessed as caspase 3 activation at 42 uM after 24 hrs by immunocytochemistry; assay type: functional, cell-based; how it was run: as §2
Ca-Ski [6] = assay: Induction of apoptosis in human CaSki cells assessed as caspase 3 activation at 42 uM after 24 hrs by immunocytochemistry; assay type: functional, cell-based; how it was run: as §2
Ca-Ski [7] = assay: Induction of apoptosis in human CaSki cells assessed as caspase 3 activation at 65 uM after 24 hrs by immunocytochemistry; assay type: functional, cell-based; how it was run: as §2
HeLa [8] = assay: Induction of apoptosis in human HeLa cells assessed as caspase 3 activation at 42 uM after 24 hrs by immunocytochemistry; assay type: functional, cell-based; how it was run: as §2
ViBo [9] = assay: Induction of apoptosis in human ViBo cells assessed as chromatin condensation at 42 uM after 24 hrs by DAPI staining; assay type: functional, cell-based
HeLa [10] = assay: Induction of apoptosis in human HeLa cells assessed as caspase 3 activation at 65 uM after 24 hrs by immunocytochemistry; assay type: functional, cell-based; how it was run: as §2
HeLa [11] = assay: Induction of apoptosis in human HeLa cells assessed as chromatin condensation at 65 uM after 24 hrs by DAPI staining; assay type: functional, cell-based
Ca-Ski [12] = assay: Induction of apoptosis in human CaSki cells assessed as chromatin condensation at 65 uM after 24 hrs by DAPI staining; assay type: functional, cell-based
[13] = Cell cycle arrest in human ViBo cells assessed as accumulation at G1 phase at 65 uM after 24 hrs by flow cytometry; assay type: functional, cell-based; conditions: 42 uM, in the assay text read “at 42 uM” for “at 65 uM”
How it was run: (§3)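 Seeded at 10^5 cells/mL and grown 24 h, then exposed to 42 or 65 μM for 24 h, with ethanol as control. Harvested with versene, fixed and permeabilized in 50% methanol/PBS, treated with RNase (2.5 U/mL), stained with propidium iodide (0.2 μg/mL). Flow cytometry gave % DNA distribution by phase; Student's t-test versus ethanol.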

Ca-Ski [14] = assay: Cell cycle arrest in human CaSki cells assessed as accumulation at G2/M phase at 65 uM after 24 hrs by flow cytometry; assay type: functional, cell-based; how it was run: as §3
[15] = Cell cycle arrest in human ViBo cells assessed as accumulation at G1 phase at 42 uM after 24 hrs by flow cytometry; assay type: functional, cell-based; how it was run: as §3
HeLa [16] = assay: Cell cycle arrest in human HeLa cells assessed as accumulation at S phase at 65 uM after 24 hrs by flow cytometry; assay type: functional, cell-based; how it was run: as §3
Ca-Ski [17] = assay: Cell cycle arrest in human CaSki cells assessed as accumulation at G2/M phase at 42 uM after 24 hrs by flow cytometry; assay type: functional, cell-based; conditions: 65 uM, in the assay text read “at 65 uM” for “at 42 uM”; how it was run: as §3
HeLa [18] = assay: Cell cycle arrest in human HeLa cells assessed as accumulation at S phase at 42 uM after 24 hrs by flow cytometry; assay type: functional, cell-based; conditions: 65 uM, in the assay text read “at 65 uM” for “at 42 uM”; how it was run: as §3
Ca-Ski [19] = assay: Cytotoxicity against human CaSki cells assessed as LDH release at IC50 after 24 hrs by spectrophotometry; assay type: functional
How it was run: (§4)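 7500 cells/well grown 24 h, then exposed for 24 h to the line's IC50 concentration or to ethanol (10 μL/mL). LDH in the supernatant read by INT-formazan at 500 nm, expressed against Triton X-100 lysis set as 100%. Mean ± S.D. of three independent experiments with three repetitions; Student's t-test.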

[20] = Cytotoxicity against human ViBo cells assessed as LDH release at IC50 after 24 hrs by spectrophotometry; assay type: functional; how it was run: as §4
HeLa [21] = assay: Cytotoxicity against human HeLa cells assessed as LDH release at IC50 after 24 hrs by spectrophotometry; assay type: functional; how it was run: as §4
Ca-Ski [22] = assay: Antiproliferative activity human CaSki cells after 24 hrs by crystal violet staining; assay type: functional, cell-based
How it was run: (§5)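 Cells kept in RPMI-1640 with 5% newborn calf serum, 37 °C, 5% CO2, in exponential growth. 7500 cells/well seeded and grown 24 h, then exposed to a range of concentrations with ethanol as vehicle (1% in controls). Crystal violet staining after 24 h, absorbance at 590 nm; IC50 from dose–response curves.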

[23] = (§6) Antiproliferative activity human ViBo cells after 24 hrs by crystal violet staining; assay type: functional, cell-based; how it was run: as §5
ViBo [24] = assay: as §6; assay type: functional, cell-based; how it was run: as §5
HeLa [25] = assay: Antiproliferative activity human HeLa cells after 24 hrs by crystal violet staining; assay type: functional, cell-based; how it was run: as §5
[26] = Antiproliferative activity non-tumor human cervical fibroblast at 65 uM after 24 hrs by crystal violet staining
How it was run: (§7)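 Primary fibroblasts from hysterectomy cervix explants of patients without malignant disease. Tissue digested with 0.05% trypsin at 37 °C, cultured in RPMI-1640 with 10% NCS, adherent cells subcultured. Exposed to 42 or 65 μM, with 1% ethanol in controls. Cell number by crystal violet staining.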

[27] = Antiproliferative activity non-tumor human cervical fibroblast at 42 uM after 24 hrs by crystal violet staining; how it was run: as §7
[28] = Effect on enriched human lymphocyte proliferation at 42 uM after 72 hrs by CSFE staining; assay type: cell-based
How it was run: (§8)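 PBMCs from healthy donors' heparinized blood isolated on a Hypaque gradient; adherent cells removed after 1 h. Labeled with 12 μM CFSE (final) for 15 min at room temperature, quenched with NCS, washed. Plated at 2×10^5 cells/well, unstimulated, PHA-stimulated or treated (42 or 65 μM), five replicates, 72 h at 37 °C.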

[29] = Effect on enriched human lymphocyte proliferation at 65 uM after 72 hrs by CSFE staining; assay type: cell-based; how it was run: as §8
[30] = Cytotoxicity against human lymphocytes assessed as LDH release at IC50 after 72 hrs by spectrophotometry; conditions: lymphocyte

## CC(=O)O[C@H]1CC[C@@]2(C)[C@@H](CC[C@@H]3[C@@H]2CC(=O)[C@]2(C)[C@@H]([C@H](C)C(=O)CC[C@@H](C)CO[C@@H]4O[C@H](CO)[C@@H](O)[C@H](O)[C@H]4O)[C@@H](OC(C)=O)C[C@@H]32)C1
Ca-Ski [1]
  Activity: Active
ViBo [2]
  Activity: Active
HeLa [3]
  Activity: Active
ViBo [4]
  Activity: Active
ViBo [5]
  Activity: Active
Ca-Ski [6]
  Activity: Active
Ca-Ski [7]
  Activity: Active
HeLa [8]
  Activity: Active
ViBo [9]
  Activity: Active
HeLa [10]
  Activity: Active
HeLa [11]
  Activity: Active
Ca-Ski [12]
  Activity: Active
[13]
  Activity: Active
Ca-Ski [14]
  Activity: Active
[15]
  Activity: Active
HeLa [16]
  Activity: Active
Ca-Ski [17]
  Activity: Active
HeLa [18]
  Activity: Active
Ca-Ski [19]
  Activity: 17%
[20]
  Activity: 3%
HeLa [21]
  Activity: 13%
Ca-Ski [22]
  Activity: Dose-dependent effect
  IC50: 65 µM
[23]
  IC50: 42 µM
ViBo [24]
  Activity: Dose-dependent effect
HeLa [25]
  Activity: Dose-dependent effect
  IC50: 65 µM
[26]
  Activity: < 20%
[27]
  Activity: < 20%
[28]
  Activity: 73.88%
[29]
  Activity: 71.06%
[30]
  Activity: Non-toxic

## CC(=O)O[C@H]1CC[C@@]2(C)[C@@H](CC[C@@H]3[C@@H]2CC(=O)[C@]2(C)[C@@H]([C@H](C)C(=O)CC[C@@H](C)CO)[C@@H](OC(C)=O)C[C@@H]32)C1
Ca-Ski [19]
  Activity: 28%
